IC50 data for 11 compounds are collected here from ChEMBL document CHEMBL4431302, “Vobatensines A-F, Cytotoxic Iboga-Vobasine Bisindoles from Tabernaemontana corymbosa” (J Nat Prod, 2016).

SMILES strings stand for the structures.

In one test the test system is LNCaP. Briefly: Growth inhibition of human LNCAP cells after 72 hrs by MTT assay. The format is functional, cell-based. An outline of the steps:
(§1)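 Cytotoxicity run by a previously reported procedure, with vincristine and cisplatin as positive controls.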

In another test the test system is HCT-116. Briefly: Growth inhibition of human HCT116 cells after 72 hrs by MTT assay. It is filed as functional, cell-based. Conditions: HCT-116, 72 h. An outline of the steps: as §1
A general note: Tetrazolium dyes change colour on reduction, which living cells bring about.

The subject of a further test is MCF7. Briefly: Growth inhibition of human MCF7 cells after 72 hrs by MTT assay. Conditions: MCF7, 72 h. The format is functional, cell-based. An outline of the steps: as §1
A short description of test [1]: Growth inhibition of human KB/S cells after 72 hrs by MTT assay. It is filed as functional. An outline of the steps: as §1
The next test concerns HT-29. Briefly: Growth inhibition of human HT-29 cells after 72 hrs by MTT assay. It is filed as functional, cell-based. The settings on record: HT-29, 72 h. An outline of the steps:
as §1

A further test has as its system MDA-MB-231. Briefly: Growth inhibition of human MDA-MB-231 cells after 72 hrs by MTT assay. It is filed as functional, cell-based. The settings on record: MDA-MB-231, 72 h. An outline of the steps: as §1
Another test has as its system PC-3. Briefly: Growth inhibition of human PC3 cells after 72 hrs by MTT assay. It is filed as functional, cell-based. The settings on record: PC-3, 72 h. An outline of the steps:
as §1

Test [2] has as its system KB/VJ300. Briefly: Growth inhibition of human KB/VJ300 cells after 72 hrs by MTT assay. The settings on record: KB/VJ300, 72 h. It is filed as functional, cell-based. An outline of the steps: as §1
Test [3] relates to KB/VJ300. Briefly: Growth inhibition of human KB/VJ300 cells after 72 hrs in presence of vincristine by MTT assay. The format is functional, cell-based. The settings on record: KB/VJ300, 72 h. In a few lines:
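Vincristine-resistant KB/VJ300 cells were exposed to test compound together with vincristine at 0.1 μg/mL, a multidrug-resistance reversal set-up. Cytotoxicity was run by a previously reported procedure, with vincristine and cisplatin as positive controls.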

A further test has as its system A549. Briefly: Growth inhibition of human A549 cells after 72 hrs by MTT assay. The format is functional, cell-based. The settings on record: A549, 72 h. In a few lines:
as §1

On to `CC[C@@H]1CN(C)[C@H]2Cc3c([nH]c4ccccc34)[C@@H](c3cc4c(cc3OC)C(=O)[C@@]3(CCN5C[C@H]6C[C@H](CC)[C@H]5[C@H]3C6)N4)C[C@H]1[C@@H]2C(=O)OC`, for which the IC50 (as a rule, the concentration that inhibits the measured activity by half) in the test on LNCaP was greater than 10 µM; in the test with HCT-116, 7.8 µM; in the test with MCF7, 7.5 µM; in [1] it was greater than 10 µM; with HT-29 it was 1.8 µM; in the test on MDA-MB-231, 3.3 µM. In addition, the half-maximal inhibitory concentration (IC50) was 8.1 µM with PC-3, greater than 10 µM with KB/VJ300 [2], 5.1 µM with KB/VJ300 [3] and 8.4 µM in the test on A549.
As to `COc1ccc(CCN(C)CCCC(C#N)(c2ccc(OC)c(OC)c2)C(C)C)cc1OC` (stereo not given) [VERAPAMIL], the figures for the IC50 (in test [1]; in the test with KB/VJ300 [2]; in the test with KB/VJ300 [3]) were greater than 10 µM, greater than 10 µM and 4.6 µM, respectively.
`C/C=C1/CN(C)[C@H]2Cc3c([nH]c4ccccc34)[C@@H](c3cc4[nH]c5c(c4cc3OC)CCN3C[C@H]4C[C@H](CC)[C@H]3[C@H]5C4)C[C@H]1[C@@H]2C(=O)OC`: the IC50 is greater than 10 µM in the test on LNCaP; 1.6 µM in the test on HCT-116; 6 µM in the test on MCF7; 5.3 µM in [1]; 0.93 µM in the test on HT-29; 2.5 µM with MDA-MB-231. For the same compound, the 50% inhibitory concentration (IC50) with PC-3 amounted to 2.8 µM; in the test with KB/VJ300 [2], 5 µM; with KB/VJ300 [3], 7 µM; in the test with A549, 6.8 µM.
`C/C=C1/CN(C)[C@H]2Cc3c([nH]c4ccccc34)[C@@H](c3cc4c(cc3OC)C(=O)[C@@]3(CCN5C[C@H]6C[C@H](CC)[C@H]5[C@H]3C6)N4)C[C@H]1[C@@H]2C(=O)OC`: the IC50 in the test on LNCaP was 10 µM; in the test on HCT-116, 7.1 µM; with MCF7 it was 9.4 µM; in test [1], 8.3 µM; in the test with HT-29 it was 2.9 µM; with MDA-MB-231, 7.7 µM. For the same compound, the IC50 with PC-3 turned out to be 8.8 µM; in the test with KB/VJ300 [2], 9.1 µM; with KB/VJ300 [3], 3.3 µM; with A549, 9.1 µM.
Regarding `C/C=C1/CN(C)[C@H]2Cc3c([nH]c4ccccc34)[C@@H](c3cc4[nH]c5c(c4cc3OC)CCN3C[C@H]4C[C@H]([C@@H](C)O)[C@H]3[C@H]5C4)C[C@H]1[C@@H]2C(=O)OC`, the IC50 in the test on LNCaP was greater than 10 µM; with HCT-116 it was 3 µM; with MCF7, 8.8 µM; in test [1], 8.2 µM; with HT-29, 1.2 µM; in the test with MDA-MB-231, 3.9 µM. In addition, the IC50 in the test on PC-3 was 5.7 µM; with KB/VJ300 [2], 7.2 µM; in the test with KB/VJ300 [3], greater than 10 µM; in the test on A549, 9.7 µM.
Consider `C/C=C1/CN(C)[C@H]2Cc3c([nH]c4ccccc34)[C@@H](c3c(OC)ccc4[nH]c5c(c34)CCN3C[C@H]4C[C@H](CC)[C@H]3[C@H]5C4)C[C@H]1[C@@H]2C(=O)OC`, for which the IC50 in the test on LNCaP was greater than 10 µM; in the test on HCT-116 it was 7.4 µM; in the test with MCF7, greater than 10 µM; in [1], greater than 10 µM; with HT-29, 1.9 µM; in the test on MDA-MB-231, 4.6 µM. In addition, the IC50 was 7.7 µM in the test with PC-3, 10 to 30 µM with KB/VJ300 [2], 9 to 9.6 µM in the test on KB/VJ300 [3] and greater than 10 µM with A549.
For the compound `C/C=C1/CN(C)[C@H]2Cc3c([nH]c4ccccc34)[C@@H](c3cc4c(cc3OC)[C@@]3(O)CCN5C[C@H]6C[C@H](CC)[C@H]5[C@@H](C6)C3=N4)C[C@H]1[C@@H]2C(=O)OC`, the IC50 was greater than 10 µM in the test with LNCaP; 9.7 µM in the test on HCT-116; greater than 10 µM with MCF7; greater than 10 µM in test [1]; 7.2 µM in the test on HT-29; greater than 10 µM in the test on MDA-MB-231. Moreover, the IC50 in the test with PC-3 was 5.6 µM; with KB/VJ300 [2], 10 to 30 µM; with KB/VJ300 [3], 9 to 9.2 µM; in the test with A549, greater than 10 µM.
In the case of `CC[C@@H]1CN(C)[C@H]2Cc3c([nH]c4ccccc34)[C@@H](c3cc4[nH]c5c(c4cc3OC)CCN3C[C@H]4C[C@H]([C@@H](C)O)[C@H]3[C@H]5C4)C[C@H]1[C@@H]2C(=O)OC`, the IC50 was greater than 10 µM with LNCaP; 3.5 µM with HCT-116; 9.3 µM in the test with MCF7; 8 µM in [1]; 2.4 µM with HT-29; 3.6 µM in the test with MDA-MB-231. Besides, the IC50 in the test on PC-3 stood at 6.9 µM; in the test on KB/VJ300 [2], 8.1 µM; with KB/VJ300 [3] it was 8.6 µM; in the test with A549 it was 9.6 µM.
For the compound `CC[C@]1(O)C[C@H]2CN(CCc3c([nH]c4ccccc34)[C@@](C(=O)OC)(c3cc4c(cc3OC)N(C=O)[C@H]3[C@@](O)(C(=O)OC)[C@H](OC(C)=O)[C@]5(CC)C=CCN6CC[C@]43[C@@H]65)C2)C1` [VINCRISTINE], the figures for the IC50 (in test [1]; in the test with KB/VJ300 [2]) were 0.0024 µM and 6.6 µM, respectively.
Regarding `C/C=C1/CN2CC[C@]34C(=C(C=O)C1C[C@H]23)Nc1cc([C@H]2C[C@@H]3/C(=C\C)CN(C)[C@@H](Cc5c2[nH]c2ccccc52)[C@H]3C(=O)OC)ccc14`, the IC50 in the test on LNCaP is greater than 10 µM; in the test on HCT-116, 6.7 µM; in the test on MCF7, 8.6 µM; in test [1], greater than 10 µM; with HT-29 it was 1.3 µM; in the test with MDA-MB-231 it was 4.5 µM. The concentration for half-maximal inhibition (IC50) with PC-3 was 5.4 µM; in the test with KB/VJ300 [2], greater than 10 µM; in the test on KB/VJ300 [3], greater than 10 µM; with A549 it was 9.2 µM.
Consider `CC[C@@H]1CN(C)[C@H]2Cc3c([nH]c4ccccc34)[C@@H](c3cc4[nH]c5c(c4cc3OC)CCN3C[C@H]4C[C@H](CC)[C@H]3[C@H]5C4)C[C@H]1[C@@H]2C(=O)OC`, for which the IC50 is greater than 10 µM in the test on LNCaP; 2.9 µM with HCT-116; 3.4 µM with MCF7; 8 µM in test [1]; 0.92 µM in the test on HT-29; 2.8 µM in the test with MDA-MB-231. Further, the half-inhibitory concentration (IC50) in the test on PC-3 was 3.5 µM; in the test on KB/VJ300 [2], 8.3 µM; with KB/VJ300 [3] it was 9.3 µM; with A549 it was greater than 10 µM.
